{
  "source": "ChEMBL document CHEMBL1123960",
  "about": "“Thyroid hormone analogues. Synthesis of 3'-substituted 3,5-diiodo-L-thyronines and quantitative structure-activity studies of in vitro and in vivo thyromimetic activities in rat liver and heart” (J Med Chem, 1988)",
  "key": {"[1]": {"experiment": "pKa for compound was evaluated", "type": "physicochemical"}, "Rattus norvegicus [2]": {"organism": "Rattus norvegicus", "experiment": "Thyromimetic activity (induction of GPDH) in rat heart expressed as percentage of ratio of the ED50 for T3 to that of the test compound; Full agonist", "type": "functional, organism-based", "conditions": "filed as agonist", "procedure,_shortened": "(§1)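 Hypothyroid rats received a single intramuscular injection in 0.15 M NaCl/0.01 M NaOH vehicle (1 mL/kg), up to 50 mg/kg. Mitochondrial GPDH activity was measured in the organ 48 h later. Dose-response curves were fitted to a hyperbola by nonlinear fitting to give ED50, and rel ED50 = (ED50 T3 / ED50 compound) × 100. Where the maximum was below T3's, the percent of maximal response at 50 mg/kg was calculated.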"}, "[3]": {"molecular_target": "T1, Thyroid hormone receptor beta (Rattus norvegicus) (UniProt P18113)", "T1 sequence (whole entry)": "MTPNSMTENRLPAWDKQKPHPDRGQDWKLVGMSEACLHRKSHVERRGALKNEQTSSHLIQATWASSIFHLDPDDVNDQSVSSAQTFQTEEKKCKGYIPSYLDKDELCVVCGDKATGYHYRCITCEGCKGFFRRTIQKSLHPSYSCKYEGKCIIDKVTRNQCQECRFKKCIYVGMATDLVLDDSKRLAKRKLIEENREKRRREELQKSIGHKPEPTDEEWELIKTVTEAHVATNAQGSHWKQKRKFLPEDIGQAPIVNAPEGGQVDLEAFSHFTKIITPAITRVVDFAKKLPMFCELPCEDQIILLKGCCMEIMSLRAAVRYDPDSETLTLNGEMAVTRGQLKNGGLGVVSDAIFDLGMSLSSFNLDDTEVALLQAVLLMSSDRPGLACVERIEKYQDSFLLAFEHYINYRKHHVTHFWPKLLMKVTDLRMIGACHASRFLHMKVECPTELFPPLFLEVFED", "experiment": "Thyromimetic activity (induction of GPDH) in rat heart expressed as percentage of ratio of the ED50 for T3; F= Full agonist", "type": "functional, tissue-based", "conditions": "filed as agonist", "procedure,_shortened": "as §1"}, "[4]": {"molecular_target": "T1, Thyroid hormone receptor beta (Rattus norvegicus)", "experiment": "Thyromimetic activity (induction of GPDH) in rat liver expressed as percentage of ratio of the ED50 for T3; F= Full agonist", "type": "functional", "conditions": "filed as agonist", "procedure,_shortened": "as §1"}, "Rattus norvegicus [5]": {"organism": "Rattus norvegicus", "experiment": "Thyromimetic activity (induction of GPDH) in rat liver expressed as percentage of ratio of the ED50 for T3 to that of the test compound; Full agonist", "type": "functional, organism-based", "conditions": "filed as agonist", "procedure,_shortened": "as §1"}, "Rattus norvegicus [6]": {"organism": "Rattus norvegicus", "experiment": "Thyromimetic activity (induction of GPDH) in rat liver expressed as percentage of ratio of the ED50 for T3 to that of the test compound; I= Inactive", "type": "functional, organism-based", "procedure,_shortened": "as §1"}, "[7]": {"molecular_target": "T1, Thyroid hormone receptor beta (Rattus norvegicus)", "experiment": "Thyromimetic activity (induction of GPDH) in rat heart expressed as percentage of ratio of the ED50 for T3; I= Inactive", "type": "functional, tissue-based", "procedure,_shortened": "as §1"}, "Rattus norvegicus [8]": {"system": "Rattus norvegicus", "experiment": "Relative in vivo thyromimetic potency (GPDH induction) in rat heart, expressed as percent ratio of ED50 for T3 to that of compound; F= Full agonist", "conditions": "filed as agonist"}, "Rattus norvegicus [9]": {"organism": "Rattus norvegicus", "experiment": "Thyromimetic activity (induction of GPDH) in rat heart expressed as percentage of ratio of the ED50 for T3 to that of the test compound; LM= Low maximum response", "type": "functional, organism-based", "conditions": "filed as partial agonist", "procedure,_shortened": "as §1"}},
  "note": "Active and inactive are the calls of the source. The calls are words filed in the database; no cut-off is given here.",
  "data": [
    {"compound": "NC(Cc1cc(I)c(Oc2ccc(O)c(CO)c2)c(I)c1)C(=O)O", "note": "(stereo unspecified)", "values": [
      {"measurement": "pKa", "setting": "[1]", "result": 9.92}
    ]},
    {"compound": "NC(Cc1cc(I)c(Oc2ccc(O)c(C=O)c2)c(I)c1)C(=O)O", "note": "(stereo unspecified)", "values": [
      {"measurement": "pKa", "setting": "[1]", "result": 8.37},
      {"measurement": "Relative ED50", "setting": "Rattus norvegicus [2]", "result": "Agonist"}
    ]},
    {"compound": "NC(Cc1cc(I)c(Oc2ccc(O)c(O)c2)c(I)c1)C(=O)O", "note": "(stereo unspecified)", "values": [
      {"measurement": "pKa", "setting": "[1]", "result": 9.34}
    ]},
    {"compound": "NC(Cc1cc(I)c(Oc2ccc(O)c(-c3ccccc3)c2)c(I)c1)C(=O)O", "note": "(stereo unspecified)", "values": [
      {"measurement": "pKa", "setting": "[1]", "result": 10}
    ]},
    {"compound": "COCc1cc(Oc2c(I)cc(CC(N)C(=O)O)cc2I)ccc1O", "note": "(stereo unspecified)", "values": [
      {"measurement": "pKa", "setting": "[1]", "result": 9.85},
      {"measurement": "Relative ED50", "setting": "[3]", "result": "Agonist"}
    ]},
    {"compound": "N[C@@H](Cc1cc(I)c(Oc2ccc(O)cc2)c(I)c1)C(=O)O", "values": [
      {"measurement": "pKa", "setting": "[1]", "result": 9.99}
    ]},
    {"compound": "NC(Cc1cc(I)c(Oc2ccc(O)c(CC3CCCCC3)c2)c(I)c1)C(=O)O", "note": "(stereo unspecified)", "values": [
      {"measurement": "Relative ED50", "setting": "[4]", "result": "Agonist"},
      {"measurement": "Relative ED50", "setting": "[3]", "result": "Agonist"}
    ]},
    {"compound": "NC(Cc1cc(I)c(Oc2ccc(O)c([N+](=O)[O-])c2)c(I)c1)C(=O)O", "note": "(stereo unspecified)", "values": [
      {"measurement": "pKa", "setting": "[1]", "result": 7.23},
      {"measurement": "Relative ED50", "setting": "[3]", "result": "Agonist"}
    ]},
    {"compound": "COCCCCc1cc(Oc2c(I)cc(CC(N)C(=O)O)cc2I)ccc1O", "note": "(stereo unspecified)", "values": [
      {"measurement": "Relative ED50", "setting": "[3]", "result": "Agonist"}
    ]},
    {"compound": "CCC(=O)c1cc(Oc2c(I)cc(CC(N)C(=O)O)cc2I)ccc1O", "note": "(stereo unspecified)", "values": [
      {"measurement": "Relative ED50", "setting": "Rattus norvegicus [5]", "result": "Agonist"}
    ]},
    {"compound": "CCC(C)c1cc(Oc2c(I)cc(CC(N)C(=O)O)cc2I)ccc1O", "note": "(stereo unspecified)", "values": [
      {"measurement": "Relative ED50", "setting": "[4]", "result": "Agonist"},
      {"measurement": "Relative ED50", "setting": "[3]", "result": "Agonist"}
    ]},
    {"compound": "NC(Cc1cc(I)c(Oc2ccc(O)c(Cl)c2)c(I)c1)C(=O)O", "note": "(stereo unspecified)", "values": [
      {"measurement": "pKa", "setting": "[1]", "result": 8.56}
    ]},
    {"compound": "CCCCc1cc(Oc2c(I)cc(CC(N)C(=O)O)cc2I)ccc1O", "note": "(stereo unspecified)", "values": [
      {"measurement": "Relative ED50", "setting": "[3]", "result": "Agonist"}
    ]},
    {"compound": "N[C@@H](Cc1cc(I)c(Oc2ccc(O)c(I)c2)c(I)c1)C(=O)O", "note": "[LIOTHYRONINE]", "values": [
      {"measurement": "pKa", "setting": "[1]", "result": 8.51}
    ]},
    {"compound": "CC(=O)c1cc(Oc2c(I)cc(CC(N)C(=O)O)cc2I)ccc1O", "note": "(stereo unspecified)", "values": [
      {"measurement": "pKa", "setting": "[1]", "result": 10.1}
    ]},
    {"compound": "Cc1cc(Oc2c(I)cc(CC(N)C(=O)O)cc2I)ccc1O", "note": "(stereo unspecified)", "values": [
      {"measurement": "pKa", "setting": "[1]", "result": 10.3}
    ]},
    {"compound": "NCc1cc(Oc2c(I)cc(CC(N)C(=O)O)cc2I)ccc1O", "note": "(stereo unspecified)", "values": [
      {"measurement": "Relative ED50", "setting": "Rattus norvegicus [6]", "result": "inactive"},
      {"measurement": "Relative ED50", "setting": "[7]", "result": "inactive"}
    ]},
    {"compound": "CCCCSCc1cc(Oc2c(I)cc(CC(N)C(=O)O)cc2I)ccc1O", "note": "(stereo unspecified)", "values": [
      {"measurement": "Relative ED50", "setting": "[4]", "result": "Agonist"}
    ]},
    {"compound": "CC(C)c1cc(Oc2c(I)cc(CC(N)C(=O)O)cc2I)ccc1O", "note": "(stereo unspecified)", "values": [
      {"measurement": "pKa", "setting": "[1]", "result": 10.5}
    ]},
    {"compound": "CCOCCCc1cc(Oc2c(I)cc(CC(N)C(=O)O)cc2I)ccc1O", "note": "(stereo unspecified)", "values": [
      {"measurement": "Relative ED50", "setting": "[4]", "result": "Agonist"}
    ]},
    {"compound": "CCC(=O)NCCc1cc(Oc2c(I)cc(CC(N)C(=O)O)cc2I)ccc1O", "note": "(stereo unspecified)", "values": [
      {"measurement": "Relative ED50", "setting": "[7]", "result": "inactive"}
    ]},
    {"compound": "NC(Cc1cc(I)c(Oc2ccc(O)c(Br)c2)c(I)c1)C(=O)O", "note": "(stereo unspecified)", "values": [
      {"measurement": "pKa", "setting": "[1]", "result": 8.45}
    ]},
    {"compound": "CCCC(=O)NCc1cc(Oc2c(I)cc(CC(N)C(=O)O)cc2I)ccc1O", "note": "(stereo unspecified)", "values": [
      {"measurement": "Relative ED50", "setting": "Rattus norvegicus [6]", "result": "inactive"},
      {"measurement": "Relative ED50", "setting": "[7]", "result": "inactive"}
    ]},
    {"compound": "NC(Cc1cc(I)c(Oc2ccc(O)c(C3CCCCC3)c2)c(I)c1)C(=O)O", "note": "(stereo unspecified)", "values": [
      {"measurement": "Relative ED50", "setting": "[4]", "result": "Agonist"}
    ]},
    {"compound": "NC(Cc1cc(I)c(Oc2ccc(O)c(Cc3ccccc3)c2)c(I)c1)C(=O)O", "note": "(stereo unspecified)", "values": [
      {"measurement": "pKa", "setting": "[1]", "result": 10.1}
    ]},
    {"compound": "CC(C)(C)c1cc(Oc2c(I)cc(CC(N)C(=O)O)cc2I)ccc1O", "note": "(stereo unspecified)", "values": [
      {"measurement": "pKa", "setting": "[1]", "result": 10.6}
    ]},
    {"compound": "CC(=O)NCCCc1cc(Oc2c(I)cc(CC(N)C(=O)O)cc2I)ccc1O", "note": "(stereo unspecified)", "values": [
      {"measurement": "Relative ED50", "setting": "[7]", "result": "inactive"}
    ]},
    {"compound": "NC(Cc1cc(I)c(Oc2ccc(O)c(C(=O)O)c2)c(I)c1)C(=O)O", "note": "(stereo unspecified)", "values": [
      {"measurement": "Relative ED50", "setting": "Rattus norvegicus [6]", "result": "inactive"},
      {"measurement": "Relative ED50", "setting": "[7]", "result": "inactive"}
    ]},
    {"compound": "C=CCc1cc(Oc2c(I)cc(CC(N)C(=O)O)cc2I)ccc1O", "note": "(stereo unspecified)", "values": [
      {"measurement": "pKa", "setting": "[1]", "result": 10.3}
    ]},
    {"compound": "CCCCOCc1cc(Oc2c(I)cc(CC(N)C(=O)O)cc2I)ccc1O", "note": "(stereo unspecified)", "values": [
      {"measurement": "Relative ED50", "setting": "[4]", "result": "Agonist"},
      {"measurement": "Relative ED50", "setting": "[3]", "result": "Agonist"}
    ]},
    {"compound": "NC(Cc1cc(I)c(Oc2ccc(O)c(F)c2)c(I)c1)C(=O)O", "note": "(stereo unspecified)", "values": [
      {"measurement": "Relative ED50", "setting": "Rattus norvegicus [8]", "result": "Agonist"},
      {"measurement": "pKa", "setting": "[1]", "result": 8.73},
      {"measurement": "Relative ED50", "setting": "[4]", "result": "Agonist"}
    ]},
    {"compound": "CC(C)Cc1cc(Oc2c(I)cc(CC(N)C(=O)O)cc2I)ccc1O", "note": "(stereo unspecified)", "values": [
      {"measurement": "Relative ED50", "setting": "[4]", "result": "Agonist"},
      {"measurement": "Relative ED50", "setting": "[3]", "result": "Agonist"}
    ]},
    {"compound": "NC(Cc1cc(I)c(Oc2ccc(O)c(CCCCO)c2)c(I)c1)C(=O)O", "note": "(stereo unspecified)", "values": [
      {"measurement": "Relative ED50", "setting": "Rattus norvegicus [9]", "result": "Partial agonist"}
    ]},
    {"compound": "NCCc1cc(Oc2c(I)cc(CC(N)C(=O)O)cc2I)ccc1O", "note": "(stereo unspecified)", "values": [
      {"measurement": "Relative ED50", "setting": "[7]", "result": "inactive"}
    ]}
  ]
}
